Test results taken from ChEMBL document CHEMBL3045066, “Synthesis, structure-activity relationships (SAR) and in silico studies of coumarin derivatives with antifungal activity” (2013).
Converted amounts (≈) assume the structure as drawn.

Legend:
Type in all cases: functional
[1] = system: Aspergillus flavus; experiment: Antifungal activity against Aspergillus flavus LM 210 after 72 hr by broth microdilution method; settings: LM 210, 72 h
In short: (§1)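 Molds were grown 7 days on SDA at 25–28 °C, and conidia were harvested in sterile 0.85% NaCl. Conidia were counted by hemocytometer and adjusted to about 5 × 10^6 conidia/mL. Microdilution used Sabouraud broth in 96-well plates with compound at 2048 to 8 μg/mL and about 2.5 × 10^5 conidia/mL per well. Plates were incubated at 25–28 °C for 72 h, with readings confirmed at 7 days. Amphotericin B was the reference.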

[2] = system: Aspergillus flavus; experiment: Antifungal activity against Aspergillus flavus ATCC 16013 after 72 hr by broth microdilution method; settings: ATCC 16013, 72 h; in short: as §1
[3] = system: Aspergillus fumigatus; experiment: Antifungal activity against Aspergillus fumigatus ATCC 46913 after 72 hr by broth microdilution method; settings: ATCC 46913, 72 h; in short: as §1
[4] = system: Aspergillus fumigatus; experiment: Antifungal activity against Aspergillus fumigatus ATCC 16913 after 72 hr by broth microdilution method; settings: for MIC: Aspergillus fumigatus, ATCC 16913, 72 h; in short: as §1
[5] = system: Aspergillus fumigatus; experiment: Antifungal activity against Aspergillus fumigatus IPP 210 after 72 hr by broth microdilution method; settings: IPP 210, 72 h; in short: as §1
[6] = system: Aspergillus flavus; experiment: Antifungal activity against Aspergillus flavus LM 26 after 72 hr by broth microdilution method; settings: LM 26, 72 h; in short: as §1
[7] = system: Aspergillus flavus; experiment: Antifungal activity against Aspergillus flavus LM 247 after 72 hr by broth microdilution method; settings: LM 247, 72 h; in short: as §1
[8] = system: Aspergillus fumigatus; experiment: Antifungal activity against Aspergillus fumigatus ATCC 40640 after 72 hr by broth microdilution method; settings: ATCC 40640, 72 h; in short: as §1

Row | SMILES | MIC [1] [mg/L] | MIC [2] [mg/L] | MIC [3] [mg/L] | log(1/MIC) [4] | MIC [4] [mg/L] | MIC [5] [mg/L] | MIC [6] [mg/L] | MIC [7] [mg/L] | MIC [8] [mg/L]
1 | C=CCOc1ccc2oc(=O)ccc2c1 | ≥ 2050 | ≥ 2050 | ≥ 2050 | 1.99 | ≥ 2050 | ≥ 2050 | ≥ 2050 | ≥ 2050 | ≥ 2050
2 | C=CCOc1cc(=O)oc2ccccc12 | 32 (≈ 158 µM) | 32 (≈ 158 µM) | 32 (≈ 158 µM) | 3.8 | 32 (≈ 158 µM) | 64 (≈ 317 µM) | 64 (≈ 317 µM) | 1020 (≈ 5060 µM) | 32 (≈ 158 µM)
3 | CC(C)=CCOc1ccc2oc(=O)ccc2c1 | ≥ 2050 | ≥ 2050 | ≥ 2050 | 2.05 | ≥ 2050 | ≥ 2050 | ≥ 2050 | ≥ 2050 | ≥ 2050
4 | CC(C)=CCC/C(C)=C/COc1ccc2oc(=O)ccc2c1 | ≥ 2050 | ≥ 2050 | ≥ 2050 | 2.16 | ≥ 2050 | ≥ 2050 | ≥ 2050 | ≥ 2050 | ≥ 2050
5 | CC(=O)Oc1ccc2oc(=O)ccc2c1 | 256 (≈ 1250 µM) | 256 (≈ 1250 µM) | 256 (≈ 1250 µM) | 2.89 | 256 (≈ 1250 µM) | 256 (≈ 1250 µM) | 256 (≈ 1250 µM) | 256 (≈ 1250 µM) | 256 (≈ 1250 µM)
6 | CC(=O)Oc1cc(=O)oc2ccccc12 | 16 (≈ 78.4 µM) | 16 (≈ 78.4 µM) | 16 (≈ 78.4 µM) | 4.1 | 16 (≈ 78.4 µM) | 16 (≈ 78.4 µM) | 16 (≈ 78.4 µM) | 16 (≈ 78.4 µM) | 16 (≈ 78.4 µM)
7 | CCOC(=O)COc1ccc2ccc(=O)oc2c1 | 512 (≈ 2060 µM) | 512 (≈ 2060 µM) | 512 (≈ 2060 µM) | 2.68 | 512 (≈ 2060 µM) | 512 (≈ 2060 µM) | 512 (≈ 2060 µM) | 512 (≈ 2060 µM) | 512 (≈ 2060 µM)
8 | O=c1ccc2cc([N+](=O)[O-])c(O)cc2o1 | 16 (≈ 77.2 µM) | 16 (≈ 77.2 µM) | 16 (≈ 77.2 µM) | 4.11 | 16 (≈ 77.2 µM) | 16 (≈ 77.2 µM) | 16 (≈ 77.2 µM) | 16 (≈ 77.2 µM) | 16 (≈ 77.2 µM)
9 | O=c1ccc2c([N+](=O)[O-])c(O)c([N+](=O)[O-])cc2o1 | 512 (≈ 2030 µM) | 512 (≈ 2030 µM) | 512 (≈ 2030 µM) | 2.69 | 512 (≈ 2030 µM) | 512 (≈ 2030 µM) | 512 (≈ 2030 µM) | 512 (≈ 2030 µM) | 512 (≈ 2030 µM)
10 | O=c1oc2ccccc2c(O)c1[N+](=O)[O-] | 1020 (≈ 4940 µM) | 1020 (≈ 4940 µM) | 1020 (≈ 4940 µM) | 2.3 | 1020 (≈ 4940 µM) | 1020 (≈ 4940 µM) | 1020 (≈ 4940 µM) | 1020 (≈ 4940 µM) | 1020 (≈ 4940 µM)
11 | O=c1oc2ccccc2cc1O [3-HYDROXYCOUMARIN] | 128 (≈ 789 µM) | 128 (≈ 789 µM) | 64 (≈ 395 µM) | 3.4 | 64 (≈ 395 µM) | 64 (≈ 395 µM) | 128 (≈ 789 µM) | 128 (≈ 789 µM) | 64 (≈ 395 µM)
12 | O=c1cc(O)c2ccccc2o1 [4-HYDROXYCOUMARINS] | ≥ 2050 | ≥ 2050 | ≥ 2050 | 1.89 | ≥ 2050 | ≥ 2050 | ≥ 2050 | ≥ 2050 | ≥ 2050
13 | O=c1ccc2cc(O)ccc2o1 [6-HYDROXYCOUMARIN] | ≥ 2050 | ≥ 2050 | ≥ 2050 | 1.89 | ≥ 2050 | ≥ 2050 | ≥ 2050 | ≥ 2050 | ≥ 2050
14 | CC(=O)Oc1ccc2ccc(=O)oc2c1 [7-ACETOXYCOUMARIN] | 64 (≈ 313 µM) | 64 (≈ 313 µM) | 64 (≈ 313 µM) | 3.5 | 64 (≈ 313 µM) | 64 (≈ 313 µM) | 64 (≈ 313 µM) | 128 (≈ 627 µM) | 64 (≈ 313 µM)
15 | C=CCOc1ccc2ccc(=O)oc2c1 [7-ALLYLOXYCOUMARIN] | 64 (≈ 317 µM) | 64 (≈ 317 µM) | 64 (≈ 317 µM) | 3.49 | 64 (≈ 317 µM) | 64 (≈ 317 µM) | 64 (≈ 317 µM) | 256 (≈ 1270 µM) | 64 (≈ 317 µM)
16 | CC(C)=CCOc1ccc2ccc(=O)oc2c1 [7-PRENYLOXYCOUMARIN] | 1020 (≈ 4450 µM) | 1020 (≈ 4450 µM) | 128 (≈ 556 µM) | 3.25 | 128 (≈ 556 µM) | 128 (≈ 556 µM) | 1020 (≈ 4450 µM) | 1020 (≈ 4450 µM) | 128 (≈ 556 µM)
17 | C[C@@H]1[C@H](O)[C@@H](C)/C=C/C=C/C=C/C=C/C=C/C=C/C=C/[C@H](O[C@@H]2O[C@H](C)[C@@H](O)[C@H](N)[C@@H]2O)C[C@@H]2O[C@](O)(C[C@@H](O)C[C@@H](O)[C@H](O)CC[C@@H](O)C[C@@H](O)CC(=O)O[C@H]1C)C[C@H](O)[C@H]2C(=O)O [AMPHOTERICIN B] | 2 (≈ 2.16 µM) | 2 (≈ 2.16 µM) | 2 (≈ 2.16 µM) |  | 2 (≈ 2.16 µM) | 2 (≈ 2.16 µM) | 512 (≈ 554 µM) | 8 (≈ 8.66 µM) | 2 (≈ 2.16 µM)
18 | CC(C)=CCC/C(C)=C/COc1ccc2ccc(=O)oc2c1 [AURAPTENE] | ≥ 2050 | ≥ 2050 | ≥ 2050 | 2.16 | ≥ 2050 | ≥ 2050 | ≥ 2050 | ≥ 2050 | ≥ 2050
19 | O=C(O)c1cc2ccccc2oc1=O [COUMARIN-3-CARBOXYLIC ACID] | 1020 (≈ 5390 µM) | 1020 (≈ 5390 µM) | 1020 (≈ 5390 µM) | 2.26 | 1020 (≈ 5390 µM) | 1020 (≈ 5390 µM) | 1020 (≈ 5390 µM) | ≥ 2050 | 1020 (≈ 5390 µM)
20 | O=c1ccc2ccccc2o1 [COUMARIN] | 1020 (≈ 7010 µM) | 1020 (≈ 7010 µM) | 1020 (≈ 7010 µM) | 2.15 | 1020 (≈ 7010 µM) | 1020 (≈ 7010 µM) | 1020 (≈ 7010 µM) | 1020 (≈ 7010 µM) | 1020 (≈ 7010 µM)
21 | O=c1oc2ccccc2c(O)c1Cc1c(O)c2ccccc2oc1=O [DICUMAROL] | ≥ 2050 | ≥ 2050 | ≥ 2050 | 2.21 | ≥ 2050 | ≥ 2050 | ≥ 2050 | ≥ 2050 | ≥ 2050
22 | O=c1ccc2cc(O)c(O)cc2o1 [ESCULETIN] | ≥ 2050 | ≥ 2050 | ≥ 2050 | 1.93 | ≥ 2050 | ≥ 2050 | ≥ 2050 | ≥ 2050 | ≥ 2050
23 | COc1cc2ccc(=O)oc2c(O)c1O [FRAXETIN] | ≥ 2050 | ≥ 2050 | ≥ 2050 | 2 | ≥ 2050 | ≥ 2050 | ≥ 2050 | ≥ 2050 | ≥ 2050
24 | COc1cc2ccc(=O)oc2cc1O [SCOPOLETIN] | ≥ 2050 | ≥ 2050 | ≥ 2050 | 1.97 | ≥ 2050 | ≥ 2050 | ≥ 2050 | ≥ 2050 | ≥ 2050
25 | O=c1ccc2ccc(O)cc2o1 [UMBELLIFERONE] | ≥ 2050 | ≥ 2050 | ≥ 2050 | 1.89 | ≥ 2050 | ≥ 2050 | ≥ 2050 | ≥ 2050 | ≥ 2050
